Structures can show the parent of a compound that is named as a salt. Calls of active or inactive are those of the source. No cut-off for these calls is given here.
Legend:
[1] = system: Mycolicibacterium smegmatis; experiment: Antimycobacterial activity against Mycobacterium smegmatis NBRC 3207 assessed as inhibition zone at 20 ug/disc after 2 days incubation by paper disc method; type: functional; settings: NBRC 3207, 48 h, read-out: IZ
Method in brief: (§1)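 Disc diffusion: strain grown in Middlebrook 7H9 broth (0.05% polysorbate 80, 0.5% glycerol, 10% OADC) 2 days at 37 °C, adjusted to 1.0 × 10^6 CFU/mL, spread on same medium with 1.5% agar. Sample in CH3OH dried onto 6 mm filter disc, placed on plate, 2 days at 37 °C. Controls: streptomycin sulfate 5 μg/disc, CH3OH.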

[2] = Cytotoxicity against human HuH7 cells after 72 hrs by WST1 assay; type: functional, cell-based; settings: Huh-7, 72 h
Method in brief: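 1 × 10^4 cells/well seeded, cultured overnight, then exposed to compound 72 h; vehicle control 0.1% EtOH. WST-1 reagent (0.5 mM WST-1, 0.02 mM 1-methoxy-5-methylphenazinium methylsulfate) added, 60 min at 37 °C. Viability = treated/control absorbance × 100%.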

[3] = target: T1, Tyrosine-protein phosphatase non-receptor type 1 (Homo sapiens, UniProt P18031); experiment: Inhibition of human recombinant PTP1B using pNPP as substrate assessed as rate of hydrolysis incubated for 10 mins prior to substrate addition measured after 30 mins by microplate reader analysis
T1 sequence (P18031 whole entry): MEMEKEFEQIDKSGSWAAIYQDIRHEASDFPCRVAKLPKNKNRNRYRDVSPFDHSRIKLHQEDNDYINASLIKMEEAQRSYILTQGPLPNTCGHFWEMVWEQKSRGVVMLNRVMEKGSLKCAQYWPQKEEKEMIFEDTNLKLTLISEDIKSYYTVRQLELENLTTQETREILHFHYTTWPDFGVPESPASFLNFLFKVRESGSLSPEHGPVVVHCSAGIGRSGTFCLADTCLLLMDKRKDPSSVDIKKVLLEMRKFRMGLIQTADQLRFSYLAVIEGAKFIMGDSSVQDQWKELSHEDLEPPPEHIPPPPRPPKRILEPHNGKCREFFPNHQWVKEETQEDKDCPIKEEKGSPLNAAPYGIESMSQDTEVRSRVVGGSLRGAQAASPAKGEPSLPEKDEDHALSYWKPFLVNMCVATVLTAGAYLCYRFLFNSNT

[4] = Cytotoxicity against human EJ1 cells after 72 hrs by WST1 assay; type: functional, cell-based; settings: EJ1, 72 h
Method in brief: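 1 × 10^4 cells/well seeded, cultured overnight, then exposed to compound 72 h; vehicle control 0.1% EtOH. WST-1 reagent (0.5 mM WST-1, 0.02 mM 1-methoxy-5-methylphenazinium methylsulfate) added, 60 min at 37 °C. Absorbance 438 nm (reference 620 nm). Viability = treated/control absorbance × 100%.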

[5] = system: Mycolicibacterium smegmatis; experiment: Antimycobacterial activity against Mycobacterium smegmatis NBRC 3207 assessed as inhibition zone at 10 ug/disc after 2 days incubation by paper disc method; type: functional; settings: for zone of inhibition at 10 µg/disc: NBRC 3207, 48 h, read-out: IZ; method in brief: as §1

Work on CC1=CCC[C@H](C)[C@@]1(C)CCC(C)(O)CCC/C(C)=C/C[n+]1cn(C)c2ncnc(N)c21 (stereo partly specified) yielded a zone of inhibition at 20 µg/disc [1] of 10 mm, an IC50 [2] of over 50 µM and an IC50 [3] of over 23 µM. The IC50 [4] was over 50 µM.

In the case of COc1cccc2c1C(=O)c1c(O)c3c(c(O)c1C2=O)C[C@@](O)(C(=O)CO)C[C@@H]3O[C@H]1C[C@H](N)[C@H](O)[C@H](C)O1 [DOXORUBICIN], the IC50 [4] is reported as 0.023 µM.

For CN[C@@H]1[C@H](O[C@H]2[C@H](O[C@H]3[C@H](O)[C@@H](O)[C@H](N=C(N)N)[C@@H](O)[C@@H]3N=C(N)N)O[C@@H](C)[C@]2(O)C=O)O[C@@H](CO)[C@H](O)[C@H]1O [STREPTOMYCIN SULFATE], the zone of inhibition at 10 µg/disc [5] was 30 mm.

CC1=CCC[C@H]2[C@](C)(CC/C(C)=C/Cn3c[n+](C)c4ncnc(N)c43)[C@@H](C)CC[C@@]12C [AGELASINE A] gave a zone of inhibition at 20 µg/disc [1] of 14 mm, an IC50 [2] of over 50 µM and an IC50 [3] of over 24 µM. It also gave an IC50 [4] of 42 µM and a zone of inhibition at 10 µg/disc [5] of 12 mm.

C=C1CCCC(C)(C)[C@H]1CC/C(C)=C/CC/C(C)=C/C[n+]1cn(C)c2ncnc(N)c21 showed a zone of inhibition at 20 µg/disc [1] of 14 mm, an IC50 [2] of over 50 µM and an IC50 [3] of over 24 µM. The IC50 [4] was over 50 µM and the zone of inhibition at 10 µg/disc [5] was 10 mm.

For CC1=CC(=O)C[C@H](C)[C@@]1(C)CC/C(C)=C/CC/C(C)=C/C[n+]1cn(C)c2ncnc(N)c21, the IC50 [2] was over 50 µM, the IC50 [3] was over 23 µM and the IC50 [4] was over 50 µM.

C/C(=C\Cn1c[n+](C)c2ncnc(N)c21)CC[C@]1(C)[C@@H](C)CC[C@@]2(C)C(COC(=O)c3ccc[nH]3)=CCC[C@@H]12 [AGELINE B] gave a zone of inhibition at 20 µg/disc [1] of 12 mm, an IC50 [2] of over 50 µM and an IC50 [3] of over 19 µM. For the same molecule, the IC50 [4] was over 50 µM and the zone of inhibition at 10 µg/disc [5] was 9 mm.

For CC1=CCC[C@@H]2[C@@](C)(CC/C(C)=C/Cn3c[n+](C)c4ncnc(N)c43)[C@H](C)CC[C@@]12C [AGELASINE B], the zone of inhibition at 20 µg/disc [1] was 15 mm, the IC50 [2] was 22 µM and the IC50 [3] was over 24 µM. It also gave an IC50 [4] of 19 µM and a zone of inhibition at 10 µg/disc [5] of 12 mm.

Work on C=C1CC[C@@H]2C(C)(C)CCC[C@@]2(C)[C@@H]1CC/C(C)=C/Cn1c[n+](C)c2ncnc(N)c21 [AGELASINE D] yielded a zone of inhibition at 20 µg/disc [1] of 18 mm, an IC50 [2] of 36 µM and an IC50 [3] of over 24 µM. The IC50 [4] was 19 µM and the zone of inhibition at 10 µg/disc [5] was 14 mm.

Work on CC1=CCC[C@H](C)[C@@]1(C)CC/C(C)=C/CC/C(C)=C/Cn1c[n+](C)c2ncnc(N)c21 [AGELINE A] yielded a zone of inhibition at 20 µg/disc [1] of 20 mm, an IC50 [2] of 24 µM and an IC50 [3] of over 24 µM. For the same molecule, the IC50 [4] was 16 µM and the zone of inhibition at 10 µg/disc [5] was 14 mm.

CC1=CC(=O)C[C@H]2[C@](C)(CC/C(C)=C/C[n+]3cn(C)c4ncnc(N)c43)[C@@H](C)CC[C@@]12C showed an IC50 [2] of over 50 µM, an IC50 [3] of over 23 µM and an IC50 [4] of over 50 µM. The “growth inhibition (GI)” value [5] was “inactive”.

For C/C(=C\Cn1c[n+](C)c2ncnc(N)c21)CC[C@]1(C)[C@@H](C)CC[C@@]2(C)C(COC(=O)c3cc(Br)c[nH]3)=CCC[C@@H]12, the zone of inhibition at 20 µg/disc [1] was 12 mm, the IC50 [2] was 26 µM and the IC50 [3] was 15 µM. The IC50 [4] was 18 µM and the zone of inhibition at 10 µg/disc [5] was 10 mm.

Molecule CC1=CC(=O)C[C@@H]2[C@@](C)(CC/C(C)=C/C[n+]3cn(C)c4ncnc(N)c43)[C@H](C)CC[C@@]12C has an IC50 [2] of over 50 µM, an IC50 [3] of over 23 µM and an IC50 [4] of over 50 µM.

Source: ChEMBL document CHEMBL3585317, “Structures and Biological Evaluations of Agelasines Isolated from the Okinawan Marine Sponge Agelas nakamurai” (J Nat Prod, 2015)
